# Measurements as given in ChEMBL document CHEMBL5303300, “EUbOPEN Chemogenomics Library - Multiplex” (2023).
# Where “and” joins values, the source holds several entries; their conditions need not be identical. Equal entries are not always repeated.
# Tested on: U2OS
# Test: Multiplex assay against U2OS
# Format: toxicity, cell-based
# Details: human, number of replicates 2
# Method in brief: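 Compound was added to live cells that had been stained at seeding with Hoechst33342, BioTracker Green Microtubule Cytoskeleton Dye, MitoTracker Red and Annexin V Alexa Fluor 680, and imaging followed on a CQ1 microscope at 37°C and 5% CO2. CellPathfinder machine-learning gating divided cells into Hoechst high-intensity objects or normal cells, normal cells into healthy, pyknosed or fragmented nuclei, and pyknosed cells into mitotic or apoptotic. Tubulin, mitochondrial-mass and membrane-permeability phenotypes are per cents of healthy-nucleus cells.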
# [1] = 12 h, 10 µM, compound concentration 10 uM
# [2] = 24 h, 10 µM, compound concentration 10 uM
# [3] = 48 h, 10 µM, compound concentration 10 uM
# [4] = 12 h, 1 µM, compound concentration 1 uM
# [5] = 24 h, 1 µM, compound concentration 1 uM
# [6] = 48 h, 1 µM, compound concentration 1 uM
compound,measurement,setting,value
CC(=O)O[C@H]1C(=O)[C@@]2(C)[C@H]([C@H](OC(=O)c3ccccc3)[C@]3(O)C[C@H](OC(=O)[C@H](O)[C@@H](NC(=O)c4ccccc4)c4ccccc4)C(C)=C1C3(C)C)[C@]1(OC(C)=O)CO[C@@H]1C[C@@H]2O [PACLITAXEL],Population Apoptotic (%),[1],75% and 81% and 77%
same,Population Healthy Nuclei (%),[1],47% and 63% and 72% and 76%
same,Population Hoechst High Intensity Objects (%),[1],0%
same,Population Membrane Permeable-Phenotype (%),[1],6% and 3% and 4%
same,Population Mitochondria Different-Phenotype (%),[1],12% and 10% and 16% and 15%
same,Population Mitotic Cells (%),[1],25% and 18% and 22%
same,Population Normal (%),[1],100% and 99%
same,Population Pyknosed Nuclei (%),[1],11% and 18% and 15% and 13%
same,Population Tubulin-Different-Phenotype (%),[1],33% [middle of 4 runs]
same,Population Apoptotic (%),[2],72% and 57% and 74% and 78%
same,Population Healthy Nuclei (%),[2],33% and 55% and 66% and 65%
same,Population Hoechst High Intensity Objects (%),[2],2% and 0%
same,Population Membrane Permeable-Phenotype (%),[2],7% and 3%
same,Population Mitochondria Different-Phenotype (%),[2],27% [middle of 4 runs]
same,Population Mitotic Cells (%),[2],27% and 42% and 26% and 21%
same,Population Normal (%),[2],97% and 100% and 99%
same,Population Pyknosed Nuclei (%),[2],26% and 25% and 20%
same,Population Tubulin-Different-Phenotype (%),[2],21% and 19% and 36%
same,Population Apoptotic (%),[3],77% and 76% and 90% and 93%
same,Population Healthy Nuclei (%),[3],33% and 30% and 56% and 60%
same,Population Hoechst High Intensity Objects (%),[3],0%
same,Population Mitochondria Different-Phenotype (%),[3],38% and 42% and 41%
same,Population Normal (%),[3],100% and 99%
same,Population Pyknosed Nuclei (%),[3],35% and 28% and 32%
same,Population Tubulin-Different-Phenotype (%),[3],33% and 28% and 32% and 41%
CNc1ncc2cc(-c3ccc(-c4cccc(C)n4)cc3Cl)c(=O)n(C[C@H]3OC[C@H](N)CO3)c2n1,Population Apoptotic (%),[4],75% and 70%
same,Population Healthy Nuclei (%),[4],33% and 85%
same,Population Hoechst High Intensity Objects (%),[4],0%
same,Population Mitochondria Different-Phenotype (%),[4],7% and 0%
same,Population Mitotic Cells (%),[4],25% and 29%
same,Population Normal (%),[4],100% and 99%
same,Population Pyknosed Nuclei (%),[4],19% and 10%
same,Population Tubulin-Different-Phenotype (%),[4],42% and 70%
same,Population Apoptotic (%),[1],60% and 36%
same,Population Fragmented Nuclei (%),[1],38% and 16%
same,Population Healthy Nuclei (%),[1],28% and 54%
same,Population Hoechst High Intensity Objects (%),[1],5% and 0%
same,Population Membrane Permeable-Phenotype (%),[1],15% and 11%
same,Population Mitotic Cells (%),[1],39% and 63%
same,Population Normal (%),[1],94% and 99%
same,Population Pyknosed Nuclei (%),[1],32% and 29%
same,Population Tubulin-Different-Phenotype (%),[1],50% and 38%
same,Population Apoptotic (%),[5],80% and 76%
same,Population Healthy Nuclei (%),[5],42% and 79%
same,Population Hoechst High Intensity Objects (%),[5],0%
same,Population Mitochondria Different-Phenotype (%),[5],5% and 1%
same,Population Mitotic Cells (%),[5],20% and 23%
same,Population Normal (%),[5],100% and 99%
same,Population Pyknosed Nuclei (%),[5],23% and 12%
same,Population Tubulin-Different-Phenotype (%),[5],50% and 75%
same,Population Apoptotic (%),[2],43% and 53%
same,Population Fragmented Nuclei (%),[2],31% and 17%
same,Population Healthy Nuclei (%),[2],20% and 51%
same,Population Hoechst High Intensity Objects (%),[2],6% and 1%
same,Population Mitochondria Different-Phenotype (%),[2],57% and 19%
same,Population Mitotic Cells (%),[2],56% and 46%
same,Population Normal (%),[2],93% and 98%
same,Population Pyknosed Nuclei (%),[2],47% and 31%
same,Population Tubulin-Different-Phenotype (%),[2],21% and 32%
same,Population Apoptotic (%),[6],75% and 83%
same,Population Healthy Nuclei (%),[6],54% and 80%
same,Population Hoechst High Intensity Objects (%),[6],0%
same,Population Membrane Permeable-Phenotype (%),[6],9% and 2%
same,Population Mitochondria Different-Phenotype (%),[6],4% and 1%
same,Population Mitotic Cells (%),[6],25% and 16%
same,Population Normal (%),[6],100% and 99%
same,Population Pyknosed Nuclei (%),[6],16% and 13%
same,Population Tubulin-Different-Phenotype (%),[6],73% and 79%
same,Population Apoptotic (%),[3],60% and 61%
same,Population Fragmented Nuclei (%),[3],45% and 16%
same,Population Hoechst High Intensity Objects (%),[3],5% and 1%
same,Population Mitotic Cells (%),[3],39% and 38%
same,Population Normal (%),[3],94% and 98%
same,Population Pyknosed Nuclei (%),[3],41% and 34%
same,Population Tubulin-Different-Phenotype (%),[3],44% and 50%
C=CC(=O)Nc1cccc(C)c1Nc1ncc2cc(-c3c(Cl)c(OC)cc(OC)c3Cl)ccc2n1,Population Apoptotic (%),[4],81% and 76%
same,Population Fragmented Nuclei (%),[4],9% and 3%
same,Population Healthy Nuclei (%),[4],69% and 91%
same,Population Hoechst High Intensity Objects (%),[4],1% and 0%
same,Population Membrane Permeable-Phenotype (%),[4],5% and 0%
same,Population Mitochondria Different-Phenotype (%),[4],0%
same,Population Mitotic Cells (%),[4],18% and 23%
same,Population Normal (%),[4],98% and 100%
same,Population Tubulin-Different-Phenotype (%),[4],75% and 77%
same,Population Apoptotic (%),[1],54% and 69%
same,Population Healthy Nuclei (%),[1],45% and 68%
same,Population Hoechst High Intensity Objects (%),[1],0%
same,Population Membrane Permeable-Phenotype (%),[1],0% and 5%
same,Population Mitochondria Different-Phenotype (%),[1],0% and 9%
same,Population Mitotic Cells (%),[1],45% and 30%
same,Population Normal (%),[1],100%
same,Population Pyknosed Nuclei (%),[1],33% and 26%
same,Population Tubulin-Different-Phenotype (%),[1],80% and 56%
same,Population Apoptotic (%),[5],71% and 50%
same,Population Healthy Nuclei (%),[5],63% and 88%
same,Population Hoechst High Intensity Objects (%),[5],1% and 0%
same,Population Membrane Permeable-Phenotype (%),[5],0% and 1%
same,Population Mitochondria Different-Phenotype (%),[5],0%
same,Population Mitotic Cells (%),[5],28% and 50%
same,Population Normal (%),[5],98% and 100%
same,Population Pyknosed Nuclei (%),[5],18% and 8%
same,Population Tubulin-Different-Phenotype (%),[5],87% and 78%
same,Population Apoptotic (%),[2],86% and 90%
same,Population Fragmented Nuclei (%),[2],17% and 7%
same,Population Healthy Nuclei (%),[2],40% and 54%
same,Population Hoechst High Intensity Objects (%),[2],0%
same,Population Membrane Permeable-Phenotype (%),[2],0% and 1%
same,Population Mitochondria Different-Phenotype (%),[2],0% and 8%
same,Population Mitotic Cells (%),[2],13% and 9%
same,Population Normal (%),[2],100%
same,Population Pyknosed Nuclei (%),[2],42% and 38%
same,Population Tubulin-Different-Phenotype (%),[2],92% and 65%
same,Population Apoptotic (%),[6],70% and 59%
same,Population Fragmented Nuclei (%),[6],10% and 1%
same,Population Healthy Nuclei (%),[6],72% and 88%
same,Population Hoechst High Intensity Objects (%),[6],1% and 0%
same,Population Membrane Permeable-Phenotype (%),[6],4% and 1%
same,Population Mitochondria Different-Phenotype (%),[6],1% and 0%
same,Population Mitotic Cells (%),[6],29% and 40%
same,Population Normal (%),[6],98% and 99%
same,Population Pyknosed Nuclei (%),[6],17% and 9%
same,Population Tubulin-Different-Phenotype (%),[6],90% and 85%
same,Population Apoptotic (%),[3],77% and 93%
same,Population Fragmented Nuclei (%),[3],6% and 9%
same,Population Healthy Nuclei (%),[3],31% and 40%
same,Population Hoechst High Intensity Objects (%),[3],0% and 1%
same,Population Membrane Permeable-Phenotype (%),[3],11% and 10%
same,Population Mitochondria Different-Phenotype (%),[3],11% and 10%
same,Population Normal (%),[3],100% and 98%
same,Population Pyknosed Nuclei (%),[3],62% and 50%
same,Population Tubulin-Different-Phenotype (%),[3],100% and 91%
